Assay results pooled from the literature.
Lines come from different studies, so protocols differ.
Cell line: NCI-H460
Effect on: cell growth or viability

C=C(Cl)C(=O)Nc1cc(Nc2nc(Nc3cnn(C)c3)c3sccc3n2)c(OC)cc1N(C)CCN(C)C
IC50 (MTT): 3.22 µM

COc1cccc2c1C(=O)c1c(O)c3c(c(O)c1C2=O)C[C@@](O)(C(=O)CO)C[C@@H]3O[C@H]1C[C@H](N)[C@H](O)[C@H](C)O1
IC50 (SRB): 4.29 µM

CC(=O)O[C@H]1CC[C@]2(C)[C@H]3CC=C4[C@@H]5CC(C)(C)CC[C@]5(C)CC[C@@]4(C)[C@]3(C)CC[C@H]2C1(C)C
IC50 (48 h): 10.6 µM

CCC(=O)Nc1cc(Nc2nc(N3CCc4sccc4C3)c3cccnc3n2)c(OC)cc1N1CCC(N(C)C)CC1
IC50 (MTT): 2.46 µM

CC[C@@]1(O)C(=O)OCc2c1cc1n(c2=O)Cc2cc3ccccc3nc2-1
IC50 (72 h): < 0.01 µM

O=C(O)/C=C/c1ccc(O)cc1
IC50 (MTT): > 50 µM

O=C/C(=C/Cc1ccc(O)cc1)c1ccc(O)cc1
IC50 (MTT; 24 h): 26.9 µg/mL

CCC(=O)Nc1cc(Nc2nc(N3CCOCC3)c3sccc3n2)c(OC)cc1N(C)CCN(C)C
IC50 (MTT): > 50 µM

O=C(O)/C=C/c1ccc(O)c(O)c1
IC50 (MTT): 3.9 µM

CCC(=O)Nc1cc(Nc2nc(N3CCc4sccc4C3)c3cccnc3n2)c(OC)cc1N(C)C
IC50 (MTT): 4.95 µM

COc1cc(CNC(=O)CCCC/C=C/C(C)C)ccc1OCc1cn(-c2ccc(C(F)(F)F)cc2)nn1
IC50 (SRB): 6.65 µM

COc1ccc(C/C=C/c2ccc(O)cc2)cc1
IC50 (MTT; 24 h): 14.1 µg/mL

COc1cc(Nc2nccc(-c3cnn4nc(OC)ccc34)n2)cc(C(F)(F)F)c1
IC50 (ATP luminescence): 0.33 µM

C=CC(=O)Nc1cc(Nc2nc(N3CCc4sccc4C3)c3cccnc3n2)c(OC)cc1N1CCN(CCO)CC1
IC50 (MTT): 8.03 µM

OCc1ccc2c(c1C#Cc1ccc(O)cc1)C(c1ccc(O)cc1)(c1ccc(O)cc1)c1cc(O)ccc1-2
IC50 (MTT; 48 h): > 50 µM

Oc1ccc(C/C=C(/COCc2ccccc2)c2ccc(OCc3ccccc3)cc2)cc1
IC50 (MTT; 24 h): 27.9 µg/mL

O=c1[nH]cc(F)c(=O)[nH]1
IC50 (MTT; 72 h): 3 µM

COc1cc(/C=C/Cc2ccc(O)c(OC)c2)cc(OC)c1
IC50 (MTT; 24 h): 16.1 µg/mL

COc1cc([C@@H]2c3cc4c(cc3[C@@H](O[C@@H]3O[C@@H]5CO[C@@H](C)O[C@H]5[C@H](O)[C@H]3O)[C@H]3COC(=O)[C@H]23)OCO4)cc(OC)c1O
IC50 (MTT; 72 h): 0.83 µM

Cc1cccc(-n2ncc(Br)c(Br)c2=O)c1
IC50 (resazurin; 96 h): 1.43 µM

COc1cc(N(C)CCN(C)C)c(NC(=O)/C=C/C(C)C)cc1Nc1nc(Nc2cnn(C)c2)c2sccc2n1
IC50 (MTT): 2.25 µM

CC(=O)c1ccc(N=Nc2c(C(=O)O)cc(O)c(O)c2O)cc1
IC50 (MTT): 13.6 µM

COC/C(=C/Cc1ccc(OC)cc1)c1ccc(OC)cc1
IC50 (MTT; 24 h): 75.4 µg/mL

C#Cc1cccc(Nc2ncnc3cc(OCCOC)c(OCCOC)cc23)c1
IC50 (MTT): 0.04 µM

C=CC(=O)Nc1cc(Nc2nccc(-c3cn(C)c4ccccc34)n2)c(OC)cc1N(C)CCN(C)C
IC50 (MTT): 1.97 µM

OCC(CCc1ccc(O)cc1)c1ccc(O)cc1 (centres unmarked)
IC50 (MTT; 24 h): 55 µg/mL

C=CC(=O)Nc1cc(Nc2nc(N3CCc4sccc4C3)c3cccnc3n2)c(OC)cc1N(C)CCN(C)C
IC50 (MTT): 5.68 µM

OC/C(=C/Cc1ccc(O)cc1)c1ccc(O)cc1
IC50 (MTT; 24 h): 44.9 µg/mL

O=C1NCCc2[nH]c(-c3ccncc3)cc21
IC50: 10 µM
